Reference: paper PMC3177973 (Biochemistry, 2011)

Assays:
α-synuclein [1] = molecular target: T1, α-synuclein (Homo sapiens, UniProt P37840); settings: similar effect as WW2; cited from earlier work
α-synuclein [2] = molecular target: T1, α-synuclein; assay: α-syn aggregation assay, CD spectroscopy; type: biochemical; settings: 2 molar equivalents; for β CD signal, % β, α-syn assay: at 16 h (no time printed for MrH3b); for Effect on course, onset or lag time of α-syn aggregation (in words): monitored by CD and ThT
Summary of the method: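 Recombinant full-length α-syn was expressed in E. coli BL21(DE3) and used at 100 μM in 20 mM Tris-HCl pH 7.5. Aggregation was started by HFIP addition (1.5 vol-% final) under continuous stirring at 37 °C, with or without inhibitor peptide and without ThT. Every 2–4 h, a 5 μL aliquot was diluted into 195 μL of 1.5% HFIP buffer (2.5 μM α-syn). Spectra were recorded in 0.1 cm cells to follow the random coil-to-β transition, corrected for inhibitor contribution.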

α-synuclein [3] = molecular target: T1, α-synuclein; assay: TEM imaging of α-syn aggregation assays; type: biochemical; settings: 2 molar equivalents; images after 16–24 hrs; AA = amorphous aggregates
Summary of the method: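 Full-length 140-residue α-syn was expressed in E. coli BL21(DE3) and purified by anion exchange. It was used at 100 μM in 20 mM Tris-HCl pH 7.5, at 37 °C with vigorous stirring, with or without peptide. HFIP was added to 1.5 vol-% to start aggregation. After 16–24 h, a freshly agitated 5 μL aliquot was adsorbed on formvar/carbon-coated copper grids, negatively stained with 2% uranyl acetate and imaged by TEM.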

Row | Molecule | Excess of inhibitor required for non-amyloid α-syn aggregates (α-synuclein [1]) | β CD signal, α-syn assay (in words) (α-synuclein [2]; 100 μM α-syn, 1.5 vol-% HFIP) | β CD signal, % β, α-syn assay (α-synuclein [2]) | Effect on course, onset or lag time of α-syn aggregation (in words) (α-synuclein [2]) | Fibril Morphology (TEM), α-syn (α-synuclein [3]) | Time by which β CD signal appears, α-syn assay (α-synuclein [2])
1 | O=C(O[C@@H]1Cc2c(O)cc(O)cc2O[C@@H]1c1cc(O)c(O)c(O)c1)c1cc(O)c(O)c(O)c1 [EGCG, (−)-epigallocatechin-3-gallate] | 5 fold excess | – | – | – | – | –
2 | KKLTVWI [ssW] | – | Helical at 4–6 hours 80 % β at 16 h | 80% | delays aggregation (as monitored by CD) | Normal + AA | –
3 | Ac-KIVTSAK [ssMrH] | – | – | 100% | no effects on the course of α-syn aggregation | Normal | β signal within 6 h, 100% 16 h hours
